From ChEMBL document CHEMBL5329210, “Novel piperazine-1,2,3-triazole leads for the potential treatment of pancreatic cancer” (RSC Med Chem, 2023)

Columns and labels:
[1] = Inhibition of cell growth of human SJG2 cells at 25 uM measured after 72 hrs by MTT assay relative to control; settings: SJ-G2, 72 h
[2] = tested on: MCF7; experiment: Inhibition of cell growth of human MCF7 cells at 25 uM measured after 72 hrs by MTT assay relative to control; settings: MCF7, 72 h
[3] = tested on: NCI-H460; experiment: Inhibition of cell growth of human NCI-H460 cells at 25 uM measured after 72 hrs by MTT assay relative to control; settings: NCI-H460, 72 h
[4] = Inhibition of cell growth of human MCF-10A cells at 25 uM measured after 72 hrs by MTT assay relative to control
[5] = tested on: BE(2)-C; experiment: Inhibition of cell growth of human BE2C cells at 25 uM measured after 72 hrs by MTT assay relative to control
[6] = tested on: MIA PaCa-2; experiment: Inhibition of cell growth of human MIA PaCa-2 cells at 25 uM measured after 72 hrs by CCK8 assay relative to control; type: functional
Outline: (§1)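 Single 25 μM exposure, read by CCK-8, n = 3, relative to control. Seeding was 3×10^3/well for MiaPaCa2, 7×10^3/well for BxPC3 (in RPMI-1640/10% FBS) and 1×10^4/well for HPDE (in KSFM with rEGF/BPE). After 24 h attachment, cells were exposed for 72 h. CCK-8 was then incubated for 1 h, and A450 minus A650 was compared with 0.5% DMSO.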

[7] = tested on: DU-145; experiment: Inhibition of cell growth of human DU-145 cells at 25 uM measured after 72 hrs by MTT assay relative to control; settings: DU-145, 72 h
[8] = tested on: U-87 MG; experiment: Inhibition of cell growth of human U87 cells at 25 uM measured after 72 hrs by MTT assay relative to control
[9] = tested on: A2780; experiment: Inhibition of cell growth of human A2780 cells at 25 uM measured after 72 hrs by MTT assay relative to control; settings: A2780, 72 h
[10] = tested on: A-431; experiment: Inhibition of cell growth of human A-431 cells at 25 uM measured after 72 hrs by MTT assay relative to control; settings: A-431, 72 h
[11] = tested on: HT-29; experiment: Inhibition of cell growth of human HT-29 cells at 25 uM measured after 72 hrs by MTT assay relative to control; settings: HT-29, 72 h
[12] = tested on: HPAC; experiment: Inhibition of cell growth of human HPAC cells at 25 uM measured after 72 hrs by MTT assay relative to control; type: functional
Outline: (§2)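 MTT read-out. Cancer lines were grown in DMEM with 10% FBS, glutamine and antibiotics. MCF10A was grown in DMEM:F12 with 5% horse serum, EGF, hydrocortisone, cholera toxin and insulin. Cells were plated in duplicate at 2500–4000/well, and drug was added 24 h later. After 72 h, absorbance was read at 540 nm. Single-point lines used 25 μM. GI50 is 50% growth inhibition versus untreated control. n = 3.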

[13] = tested on: BXPC-3; experiment: Inhibition of cell growth of human BXPC-3 cells at 25 uM measured after 72 hrs by MTT assay relative to control; type: functional
Outline: as §2

[14] = tested on: MCF7; experiment: Inhibition of cell growth of human MCF7 cells at 25 uM measured after 72 hrs by MTT assay relative to control; type: functional
Outline: as §2

[15] = tested on: HT-29; experiment: Inhibition of cell growth of human HT-29 cells at 25 uM measured after 72 hrs by MTT assay relative to control; type: functional
Outline: as §2

[16] = tested on: A2780; experiment: Inhibition of cell growth of human A2780 cells at 25 uM measured after 72 hrs by MTT assay relative to control; type: functional
Outline: as §2

[17] = tested on: MIA PaCa-2; experiment: Inhibition of cell growth of human MIA PaCa-2 cells at 25 uM measured after 72 hrs by MTT assay relative to control; type: functional
Outline: as §2

[18] = tested on: Capan-2; experiment: Inhibition of cell growth of human Capan-2 cells at 25 uM measured after 72 hrs by MTT assay relative to control; type: functional
Outline: as §2

[19] = tested on: ASPC1; experiment: Inhibition of cell growth of human ASPC1 cells at 25 uM measured after 72 hrs by MTT assay relative to control; type: functional
Outline: as §2

[20] = Inhibition of cell growth of human MCF-10A cells at 25 uM measured after 72 hrs by MTT assay relative to control; type: toxicity, cell-based
Outline: as §2

[21] = tested on: BE(2)-C; experiment: Inhibition of cell growth of human BE2C cells at 25 uM measured after 72 hrs by MTT assay relative to control; type: functional
Outline: as §2

[22] = tested on: PANC-1; experiment: Inhibition of cell growth of human PANC-1 cells at 25 uM measured after 72 hrs by MTT assay relative to control; type: functional
Outline: as §2

[23] = tested on: BXPC-3; experiment: Inhibition of cell growth of human BXPC-3 cells at 25 uM measured after 72 hrs by CCK8 assay relative to control; type: functional
Outline: as §1

[24] = Inhibition of cell growth of human HPDE cells at 25 uM measured after 72 hrs by CCK8 assay relative to control; type: toxicity, cell-based
Outline: as §1

| SMILES | inhibition at 25 µM [1] [%] | inhibition at 25 µM [2] [%] | inhibition at 25 µM [3] [%] | inhibition at 72 h, 25 µM [4] [%] | inhibition at 25 µM [5] [%] | inhibition at 25 µM [6] [%] | inhibition at 25 µM [7] [%] | inhibition at 25 µM [8] [%] | inhibition at 25 µM [9] [%] | inhibition at 25 µM [10] [%] | inhibition at 25 µM [11] [%] | inhibition at 25 µM [12] [%] | inhibition at 25 µM [13] [%] | inhibition at 25 µM [14] [%] | inhibition at 25 µM [15] [%] | inhibition at 25 µM [16] [%] | inhibition at 25 µM [17] [%] | inhibition at 25 µM [18] [%] | inhibition at 25 µM [19] [%] | inhibition at 72 h, 25 µM [20] [%] | also measured |
| --- | --- | --- | --- | --- | --- | --- | --- | --- | --- | --- | --- | --- | --- | --- | --- | --- | --- | --- | --- | --- | --- |
| CC(=O)Nc1ccc(S(=O)(=O)N2CCN(CCCn3cc(-c4ccc(F)cc4)nn3)CC2)cc1 | 67 | 27 | 18 | 41 | 38 | 35 | 35 | 16 | 50 | 28 | 22 | – | – | – | – | – | – | – | – | – | – |
| CCc1ccc(-c2cn(CCCN3CCN(S(=O)(=O)c4cccc(C(F)(F)F)c4)CC3)nn2)cc1 | – | – | – | – | – | – | – | – | – | – | – | 41 | 39 | 86 | 65 | 86 | 50 | 58 | 60 | 77 | inhibition at 25 µM [21]: 61%; inhibition at 25 µM [22]: 59% |
| Cc1ccc(-c2cn(CCCN3CCN(S(=O)(=O)c4ccccc4C(F)(F)F)CC3)nn2)cc1 | – | – | – | – | – | – | – | – | – | – | – | 41 | 11 | 79 | 86 | 75 | 38 | 42 | 57 | 61 | inhibition at 25 µM [21]: 35%; inhibition at 25 µM [22]: 48% |
| Cc1ccc(-c2cn(CCCN3CCN(S(=O)(=O)c4cccc(C(F)(F)F)c4)CC3)nn2)cc1 | – | – | – | – | – | – | – | – | – | – | – | 40 | 32 | 86 | 63 | 83 | 48 | 54 | 60 | 79 | inhibition at 25 µM [21]: 60%; inhibition at 25 µM [22]: 57% |
| CC(=O)Nc1ccc(S(=O)(=O)N2CCN(CCCn3cc(-c4ccc(C(F)(F)F)cc4)nn3)CC2)cc1 | 42 | 42 | 30 | 73 | 41 | 43 | 52 | 16 | 67 | 31 | 59 | – | – | – | – | – | – | – | – | – | – |
| CC(=O)Nc1ccc(S(=O)(=O)N2CCN(CCCn3cc(-c4ccc(Br)cc4)nn3)CC2)cc1 | 48 | 28 | 19 | 58 | 39 | 34 | 54 | 4 | 46 | 16 | 58 | – | – | – | – | – | – | – | – | – | – |
| O=S(=O)(c1cccc(C(F)(F)F)c1)N1CCN(CCCn2cc(-c3ccc(Br)cc3)nn2)CC1 | – | – | – | – | – | – | – | – | – | – | – | < 10 | 22 | 56 | 46 | 72 | 35 | 39 | 53 | 74 | inhibition at 25 µM [21]: 40%; inhibition at 25 µM [22]: 41% |
| O=S(=O)(c1ccccc1C(F)(F)F)N1CCN(CCCn2cc(-c3ccc(C(F)(F)F)cc3)nn2)CC1 | – | – | – | – | – | – | – | – | – | – | – | 29 | 19 | 75 | 69 | 80 | 45 | 42 | 50 | 64 | inhibition at 25 µM [21]: 62%; inhibition at 25 µM [22]: 54% |
| COc1cccc(-c2cn(CCCN3CCN(S(=O)(=O)c4ccc(C(C)=O)cc4)CC3)nn2)c1 | – | – | – | – | – | < 10 | – | – | – | – | – | – | – | – | – | – | – | – | – | – | inhibition at 25 µM [23]: 22.8%; inhibition at 72 h, 25 µM [24]: 30.1% |
| CC(=O)Nc1ccc(S(=O)(=O)N2CCN(CCCn3cc(-c4ccccc4)nn3)CC2)cc1 | 59 | 24 | 23 | 44 | 32 | 30 | 34 | 10 | 47 | 31 | 31 | – | – | – | – | – | – | – | – | – | – |
| CC(=O)Nc1ccc(S(=O)(=O)N2CCN(CCCn3cc(-c4cccc(Cl)c4)nn3)CC2)cc1 | 33 | 31 | 18 | 43 | 27 | 32 | 24 | 1 | 49 | 2 | 42 | – | – | – | – | – | – | – | – | – | – |
| CC(=O)Nc1ccc(S(=O)(=O)N2CCN(CCCn3cc(-c4ccc(C)cc4)nn3)CC2)cc1 | 72 | 42 | 34 | 67 | 36 | 38 | 61 | 22 | 57 | 40 | 46 | – | – | – | – | – | – | – | – | – | – |
| CCc1ccc(-c2cn(CCCN3CCN(S(=O)(=O)c4ccccc4C(F)(F)F)CC3)nn2)cc1 | – | – | – | – | – | – | – | – | – | – | – | 67 | 16 | 82 | 79 | 75 | 39 | 25 | 59 | 63 | inhibition at 25 µM [21]: 52%; inhibition at 25 µM [22]: 48% |
| COc1cccc(-c2cn(CCCN3CCN(S(=O)(=O)c4ccc(Cl)cc4)CC3)nn2)c1 | – | – | – | – | – | < 10 | – | – | – | – | – | – | – | – | – | – | – | – | – | – | inhibition at 25 µM [23]: 22.9%; inhibition at 72 h, 25 µM [24]: 54.3% |
| CC(=O)Nc1ccc(S(=O)(=O)N2CCN(CCCn3cc(-c4ccc([N+](=O)[O-])cc4)nn3)CC2)cc1 | 37 | 47 | 40 | 69 | 42 | 40 | 48 | 27 | 72 | 33 | 50 | – | – | – | – | – | – | – | – | – | – |
| CCc1ccc(-c2cn(CCCN3CCN(S(=O)(=O)c4ccc(NC(C)=O)cc4)CC3)nn2)cc1 | 29 | 30 | 32 | 67 | 36 | 38 | 42 | < 0 | 59 | 16 | 64 | – | – | – | – | – | – | – | – | – | – |
| COc1cccc(-c2cn(CCCN3CCN(S(=O)(=O)c4ccc(F)cc4)CC3)nn2)c1 | – | – | – | – | – | < 10 | – | – | – | – | – | – | – | – | – | – | – | – | – | – | inhibition at 25 µM [23]: 15.1%; inhibition at 72 h, 25 µM [24]: 40.8% |
| COc1cccc(-c2cn(CCCN3CCN(S(=O)(=O)c4ccc(C(C)C)cc4)CC3)nn2)c1 | – | – | – | – | – | 11.4 | – | – | – | – | – | – | – | – | – | – | – | – | – | – | inhibition at 25 µM [23]: < 10%; inhibition at 72 h, 25 µM [24]: 48.8% |
| COc1cccc(-c2cn(CCCN3CCN(S(=O)(=O)c4ccc(C(C)(C)C)cc4)CC3)nn2)c1 | – | – | – | – | – | < 10 | – | – | – | – | – | – | – | – | – | – | – | – | – | – | inhibition at 25 µM [23]: < 10%; inhibition at 72 h, 25 µM [24]: 38.2% |
